From ChEMBL document CHEMBL1914299, “Synthesis and antitumor activity of β-carboline 3-(substituted-carbohydrazide) derivatives” (Bioorg Med Chem, 2011) come the findings set out here.

What all share (format): functional, cell-based
For one test, the system named is UACC-62. Put plainly: Antitumor activity against human UACC62 cells by SRB colorimetric assay. The procedure, abridged:
(§1)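 NCI sulforhodamine B colorimetric growth assay in 96-well plates. Each compound tested at four concentrations in 10-fold dilutions. Doxorubicin as positive control. IC50 taken from concentration–response curves as the concentration giving 50% reduction in cell growth versus untreated control cells.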

Another test concerns HT-29. Description: Antitumor activity against human HT-29 cells by SRB colorimetric assay. The gist of the method:
as §1
On the technique in general: Sulforhodamine B stains cellular protein and so reports cell mass.

Another test relates to MCF7. Description: Antitumor activity against human MCF7 cells by SRB colorimetric assay. The gist of the method: as §1
In the next test the test system is K562. Put plainly: Antitumor activity against human K562 cells by SRB colorimetric assay. The gist of the method:
as §1

Another test concerns NCI-H460. Description: Antitumor activity against human NCI-H460 cells by SRB colorimetric assay. The procedure, abridged: as §1
For another test, the system named is OVCAR. Description: Antitumor activity against human OVCAR cells by SRB colorimetric assay. The gist of the method:
as §1

The nature of test [1]: Antitumor activity against human PCO3 cells by SRB colorimetric assay. The procedure, abridged:
as §1

Another test relates to 786-0. Description: Antitumor activity against human 786-0 cells by SRB colorimetric assay. The gist of the method:
as §1

Consider `O=C(N/N=C/c1ccc([N+](=O)[O-])cc1)c1cc2c([nH]c3ccccc32)c(-c2cccc([N+](=O)[O-])c2)n1`, for which the IC50 in the test on UACC-62 worked out at 3.27 µM; with HT-29 it was 7.34 µM; in the test on MCF7, 12.8 µM; with K562, 4.26 µM; in the test with NCI-H460, 6.76 µM; in the test with OVCAR, 46.7 µM. Moreover, the concentration for half-maximal inhibition (IC50) in test [1] was 24.8 µM; with 786-0, > 100 µM.
With `COc1ccc(-c2nc(C(=O)NN=C(C)C)cc3c2[nH]c2ccccc23)cc1O`, the IC50 in the test on UACC-62, with HT-29, in the test with MCF7, in the test on K562, in the test on NCI-H460 and in the test on OVCAR was > 100 µM throughout. Besides, the IC50 was > 100 µM in test [1] and 70 µM in the test on 786-0.
Take `O=C(NN=C1CCCC1)c1cc2c([nH]c3ccccc32)c(-c2ccccc2Cl)n1`: the IC50 in the test with UACC-62 was 11.7 µM; in the test on HT-29, 20.1 µM; with MCF7 it was 7.37 µM; with K562, > 100 µM; in the test with NCI-H460, 13.8 µM; in the test with OVCAR, 11.2 µM. Besides, the IC50 in test [1] stood at 15 µM; in the test on 786-0, 11.7 µM.
As to `CC(C)=NNC(=O)c1cc2c([nH]c3ccccc32)c(-c2cccc([N+](=O)[O-])c2)n1`, the IC50 in the test on UACC-62, in the test with HT-29, in the test on MCF7, in the test with K562, with NCI-H460 and in the test with OVCAR was > 100 µM each time. Further, the IC50 (in test [1]; in the test on 786-0) was > 100 µM throughout.
For `COc1ccc(/C=N/NC(=O)c2cc3c([nH]c4ccccc43)c(-c3ccc([N+](=O)[O-])cc3)n2)cc1`, the IC50 in the test on UACC-62 was 9.69 µM; in the test on HT-29, 8.92 µM; in the test with MCF7, 8.19 µM; with K562, 7.54 µM; in the test on NCI-H460, 4.58 µM; in the test on OVCAR it was 21.4 µM. The 50% inhibitory concentration (IC50) is 7.54 µM in test [1] and 14.1 µM with 786-0.
Turning to `CN(C)c1ccc(/C=N/NC(=O)c2cc3c([nH]c4ccccc43)c(-c3ccccc3)n2)cc1`, the IC50 in the test with UACC-62 was 87.1 µM; in the test on HT-29, > 100 µM; in the test on MCF7, 75.9 µM; with K562 it was > 100 µM; with NCI-H460, > 100 µM; in the test on OVCAR it was 75.9 µM. Also, the IC50 in test [1] is 87.1 µM; in the test on 786-0, > 100 µM.
Turning to `O=C(NN=C1CCCCC1)c1cc2c([nH]c3ccccc32)c(-c2ccccc2Cl)n1`, the concentration for half-maximal inhibition (IC50) is 21.6 µM in the test with UACC-62; 40.4 µM in the test with HT-29; 6.19 µM in the test on MCF7; > 100 µM in the test with K562; 54.1 µM in the test on NCI-H460; 20.8 µM with OVCAR. The 50% inhibitory concentration (IC50) turned out to be 18.3 µM in test [1] and 24.5 µM in the test with 786-0.
In the case of `O=C(NN=C1CCCCC1)c1cc2c([nH]c3ccccc32)c(-c2ccc([N+](=O)[O-])cc2)n1`, the IC50 in the test with UACC-62 was > 100 µM; in the test on HT-29 it was > 100 µM; in the test with MCF7, 25.6 µM; with K562 it was > 100 µM; with NCI-H460 it was > 100 µM; in the test with OVCAR it was > 100 µM. Also, the values for the IC50 (in test [1]; in the test on 786-0) were > 100 µM and 72.8 µM, respectively.
Consider `CN(C)c1ccc(-c2nc(C(=O)NN=C3CCCC3)cc3c2[nH]c2ccccc23)cc1`, for which the IC50 is 18.8 µM in the test on UACC-62; 55.6 µM in the test with HT-29; 22.6 µM in the test with MCF7; 13.4 µM in the test with K562; 80.9 µM in the test on NCI-H460; > 100 µM in the test with OVCAR. The results for the IC50 (in test [1]; in the test on 786-0) were 20.4 µM and > 100 µM, respectively.
With `O=C(NN=C1CCCC1)c1cc2c([nH]c3ccccc32)c(-c2ccc([N+](=O)[O-])cc2)n1`, the IC50 with UACC-62, in the test with HT-29, in the test with MCF7, with K562, in the test on NCI-H460 and with OVCAR was > 100 µM each time. Besides, the IC50 (in test [1]; in the test with 786-0) was > 100 µM each time.
As for `CC(C)=NNC(=O)c1cc2c([nH]c3ccccc32)c(-c2ccc([N+](=O)[O-])cc2)n1`, the IC50 in the test with UACC-62, in the test with HT-29, with MCF7, in the test with K562, in the test on NCI-H460 and in the test on OVCAR was > 100 µM in each case. Besides, the IC50 (in test [1]; in the test with 786-0) was > 100 µM in each case.
With `CC(C)=NNC(=O)c1cc2c([nH]c3ccccc32)c(-c2ccccc2)n1`, the IC50 in the test with UACC-62 turned out to be 10.1 µM; in the test with HT-29, 19.8 µM; in the test with MCF7 it was 14.2 µM; with K562 it was 6.69 µM; in the test on NCI-H460 it was 19.8 µM; in the test with OVCAR, 26.4 µM. Further, the IC50 in test [1] was 15.4 µM; with 786-0, 16.1 µM.
Consider `O=C(N/N=C/c1ccccc1Cl)c1cc2c([nH]c3ccccc32)c(-c2cccc([N+](=O)[O-])c2)n1`, for which the half-maximal inhibitory concentration (IC50) is 35.7 µM in the test with UACC-62; 15.3 µM in the test on HT-29; 14.1 µM with MCF7; 68.1 µM with K562; 28.9 µM in the test on NCI-H460; > 100 µM with OVCAR. For the same compound, the IC50 in test [1] is 16.6 µM; in the test with 786-0, 17 µM.
As to `O=C(N/N=C/c1ccc([N+](=O)[O-])cc1)c1cc2c([nH]c3ccccc32)c(-c2ccc([N+](=O)[O-])cc2)n1`, the IC50 in the test on UACC-62, in the test with HT-29, in the test with MCF7, with K562, in the test with NCI-H460 and with OVCAR was > 100 µM each time. In addition, the IC50 (in test [1]; in the test on 786-0) was > 100 µM throughout.
In the case of `COc1ccc(-c2nc(C(=O)NN=C(C)C)cc3c2[nH]c2ccccc23)cc1`, the IC50 was 40.7 µM in the test on UACC-62; > 100 µM in the test with HT-29; > 100 µM in the test with MCF7; > 100 µM with K562; > 100 µM in the test with NCI-H460; > 100 µM with OVCAR. Further, the IC50 (in test [1]; in the test with 786-0) was > 100 µM throughout.
Regarding `O=C(N/N=C/c1ccc([N+](=O)[O-])cc1)c1cc2c([nH]c3ccccc32)c(-c2ccccc2)n1`, the IC50 in the test with UACC-62 was found to be 4.78 µM; with HT-29 it was 15.1 µM; in the test on MCF7, 21.3 µM; with K562 it was 4.29 µM; with NCI-H460, 5.16 µM; with OVCAR it was 14.4 µM. In addition, the IC50 is 8.6 µM in test [1] and 29.7 µM in the test with 786-0.
`O=C(N/N=C/c1ccccc1Cl)c1cc2c([nH]c3ccccc32)c(-c2ccccc2)n1`: the IC50 with UACC-62 is 2.16 µM; in the test on HT-29, 1.25 µM; with MCF7, 6.13 µM; in the test with K562 it was 1.45 µM; in the test on NCI-H460, 4.57 µM; with OVCAR, 2.84 µM. For the same compound, the IC50 is 2.52 µM in test [1] and 2.16 µM in the test with 786-0.
Consider `COc1ccc(/C=N/NC(=O)c2cc3c([nH]c4ccccc43)c(-c3ccc(O)cc3)n2)cc1`, for which the IC50 with UACC-62 was 3.85 µM; in the test with HT-29, 95.6 µM; in the test on MCF7 it was > 100 µM; with K562, 87.4 µM; in the test with NCI-H460, 9.82 µM; in the test with OVCAR, 0.37 µM. Besides, in the test on 786-0, half-maximal inhibition (IC50) required 62 µM.
`COc1ccc(-c2nc(C(=O)N/N=C/c3ccccc3Cl)cc3c2[nH]c2ccccc23)cc1`: the IC50 with UACC-62 turned out to be 5.57 µM; with HT-29 it was 1.26 µM; in the test on MCF7, 10.4 µM; in the test with K562, 2.52 µM; in the test on NCI-H460, 1.43 µM; with OVCAR, 7.43 µM. In addition, the IC50 in test [1] is 4.52 µM; with 786-0, 2.52 µM.
Turning to `O=C(N/N=C/c1ccccc1)c1cc2c([nH]c3ccccc32)c(-c2ccc([N+](=O)[O-])cc2)n1`, the IC50 stood at 11.8 µM in the test with UACC-62; 18.8 µM in the test with HT-29; 25 µM with MCF7; 14.4 µM in the test with K562; 13.8 µM in the test on NCI-H460; 2.05 µM with OVCAR. The results for the IC50 (in test [1]; in the test with 786-0) were 15.9 µM and 29.9 µM, respectively.
`O=C(NN=C1CCCC1)c1cc2c([nH]c3ccccc32)c(-c2cccc([N+](=O)[O-])c2)n1`: the IC50 with UACC-62, in the test with HT-29, with MCF7, in the test with K562, with NCI-H460 and with OVCAR was > 100 µM each time. Besides, the IC50 (in test [1]; in the test with 786-0) was > 100 µM each time.
Consider `COc1ccc(/C=N/NC(=O)c2cc3c([nH]c4ccccc43)c(-c3ccccc3)n2)cc1`, for which the IC50 turned out to be 65.6 µM in the test with UACC-62; 38.5 µM with HT-29; 11 µM in the test on MCF7; 14.6 µM with K562; 59.4 µM in the test on NCI-H460; 10 µM with OVCAR. Further, the values for the IC50 (in test [1]; in the test on 786-0) were 59.4 µM and > 100 µM, respectively.
As to `COc1ccc(-c2nc(C(=O)NN=C3CCCC3)cc3c2[nH]c2ccccc23)cc1O`, the IC50 (in the test with UACC-62; with MCF7; with K562; with NCI-H460; in the test on OVCAR; in test [1]) was > 100 µM each time. In the test on 786-0, half-maximal inhibition (IC50) required 97 µM.
As for `CN(C)c1ccc(/C=N/NC(=O)c2cc3c([nH]c4ccccc43)c(-c3ccc(O)cc3)n2)cc1`, the IC50 with UACC-62 was 88.2 µM; in the test with HT-29 it was > 100 µM; with MCF7, > 100 µM; in the test on K562, > 100 µM; in the test on NCI-H460 it was 69.5 µM; in the test with OVCAR, 1.26 µM. Also, in the test with 786-0, the IC50 is > 100 µM.
As for `CN(C)c1ccc(-c2nc(C(=O)NN=C3CCCCC3)cc3c2[nH]c2ccccc23)cc1`, the IC50 (in the test on UACC-62; in the test with MCF7; in the test on K562; in the test on NCI-H460; in the test on OVCAR; in test [1]) was > 100 µM each time. Further, in the test with 786-0, the IC50 is > 100 µM.

A word on the IC50: it is the concentration that gives 50% inhibition. A lower IC50 goes with higher potency.
